Measured values published in publication PMC4094378 (European journal of medicinal chemistry, 2014).
“Also recorded” adds a separate entry of the source.

Experiments:
[1] = system: murine leukemia L1210 cells; settings: read-out: IC50 L1210; ref [21]; cited from earlier work
[2] = system: panel of seven human cancer cell lines; test: Antiproliferative activity across the panel of seven cancer cell lines; assay type: cell-based; settings: for IC50: Homo sapiens, read-out: IC50 range over the panel of cancer cell lines
Procedure, shortened: (§1)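 Jurkat, CEM and SEM cells were grown in RPMI-1640, and HeLa, MCF-7, HT-29 and LoVo in DMEM, each with 10% FBS and penicillin/streptomycin. Wells got 8 × 10^3 cells and were preincubated 18 h at 37 °C in 5% CO2. Test compound from a 10 mM DMSO stock was diluted in medium (final DMSO ≤0.25%) and applied for 72 h. Read-out was MTT. IC50 is the concentration giving 50% inhibition of proliferation, from dose–response curves of ≥3 independent experiments, mean ± SE.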

[3] = system: Bcl-2, Bax, Bak, Mcl-1 and Bid in HeLa cells; test: Western blot of Bcl-2 family proteins; assay type: cell-based, human; settings: for Mcl-1 expression: 2.5 μM, especially at 48 h; for Bid expression: evident after 24 h at the lowest concentration used
Procedure, shortened: (§2)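 HeLa cultures were sampled at the indicated times and concentrations, washed twice in 0 °C PBS and lysed 30 min at 0 °C. Lysates were clarified at 15 000 × g (4 °C, 10 min) and protein was measured by BCA. Aliquots of 20 µg were run on 7.5–15% gradient SDS-PAGE and blotted to PVDF. Membranes were blocked at 4 °C, probed 2 h at room temperature with primary antibody, then 60 min with peroxidase-labelled secondary, and developed by ECL. Membranes were reprobed for β-actin as the loading control.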

[4] = system: HeLa cells; test: Flow cytometric analysis of cell cycle distribution; assay type: cell-based, human; settings: 24 h; for effect on cell cycle progression: PI, concentration-dependent, reduction in S phase cells
Procedure, shortened: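 HeLa cells in exponential growth (2.5 × 10^5) were treated with a range of test-compound concentrations. Cells were collected, fixed in ice-cold 70% ethanol, and lysed in buffer containing RNase A and 0.1% Triton X-100. They were stained with propidium iodide for flow-cytometric DNA content, and the DNA histograms were analysed to give the percentage of cells in each phase.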

[5] = system: HeLa cells; test: Cell viability; assay type: cell-based, human; settings: 2.5 μM, 48 h; BHA 10 μM, TOC 100 μM, NAC 100 μM, GSH 1 mM, DTT 1 mM
[6] = system: HeLa cells; test: Intracellular GSH content; assay type: cell-based, human; settings: 24 h, concentration-dependent; counteracted by NAC 100 μM
[7] = system: PBMC not stimulated with PHA; test: Cytotoxicity in resting PBMC; assay type: cell-based, human; settings: resting PBMC vs lymphoblastic cell lines
Procedure, shortened: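 PBMC from healthy donors were isolated on a Lymphoprep gradient, washed, and held overnight at 1.0 × 10^6 cells/mL in RPMI-1640 with 10% FBS. Non-adherent cells were resuspended at 5 × 10^5 cells/mL without PHA, given a range of test-compound concentrations for 72 h, and read by MTT. Values are mean ± SEM of three separate experiments.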

[8] = system: γH2A.X in HeLa cells; test: Western blot of γH2A.X; assay type: cell-based, human; settings: 24 or 48 h treatment
Procedure, shortened: as §2

[9] = system: HeLa cells; test: Annexin-V/PI apoptosis assay; assay type: cell-based, human; settings: 24 h, further increased after 48 h
[10] = system: HeLa cells; test: Cell viability with or without pan-caspase inhibitor z-VAD.fmk; assay type: cell-based, human; settings: compound 2.5 μM, z-VAD.fmk 100 μM, 48 h
Procedure, shortened: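 HeLa cells were exposed for 48 h to test compound with or without the pan-caspase inhibitor, and viability was recorded as a percentage. Data are means ± SEM of three independent experiments. Significance against compound-alone treatment was tested by Student's t-test. Final DMSO was ≤0.25%.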

[11] = system: Bovine brain tubulin; test: In vitro inhibition of tubulin polymerization; assay type: biochemical; settings: 10 μM purified tubulin, glutamate buffer, 30 °C
Procedure, shortened: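 Tubulin was purified from bovine brain. Varying test-compound concentrations were preincubated with the tubulin at 30 °C, then cooled to 0 °C. GTP was added, the mixtures were moved to 0 °C cuvettes in a recording spectrophotometer and warmed to 30 °C, and assembly was followed turbidimetrically.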

[12] = system: microtubule network in HeLa cells; test: Immunofluorescence analysis of microtubule network; assay type: cell-based, human; settings: 2.5 or 5.0 μM, 24 h, anti-β-tubulin staining
Procedure, shortened: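 Untreated HeLa cells served as the control. After 24 h exposure, cells were fixed in cold 4% formaldehyde for 15 min. Staining used mouse monoclonal anti-β-tubulin (1:1000), then an Alexa-conjugated secondary antibody (1:2000), with DAPI (1:10,000) counterstain for nuclei. Cells were imaged by confocal microscopy at 20×.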

[13] = system: HeLa cells; test: Mitochondrial membrane potential; assay type: cell-based, human; settings: JC-1, time course
[14] = system: HeLa cells; test: ROS production by flow cytometry; assay type: cell-based, human
[15] = system: U-937 (lymphoma) cells; settings: read-out: IC50 U-937; ref [18],[19]; cited from earlier work
[16] = system: HeLa (cervical) cancer cells; settings: read-out: IC50 HeLa (literature); ref [18],[19]; cited from earlier work
[17] = system: Jurkat cells; test: Cell growth inhibitory activity; assay type: cell-based, human; settings: additional meta-methoxy
Procedure, shortened: as §1

[18] = system: LoVo cells; test: Cell growth inhibitory activity; assay type: cell-based, human; settings: additional meta-methoxy
Procedure, shortened: as §1

C=C(Br)C(=O)O [α-bromoacrylic acid]
IC50 [1]: > 120 µM

C=C(Br)C(=O)Nc1cccc(/C=C/C(=O)Nc2ccccc2)c1 [4a, N-{3-[(1E)-3-anilino-3-oxoprop-1-en-1-yl]phenyl}-2-bromoacrylamide]
IC50 [2]: 0.19 to 27.3 µM

C=C(Br)C(=O)Nc1cccc(/C=C/C(=O)Nc2ccc(N3CCOCC3)cc2)c1 [4p, 2-Bromo-N-(3-{(1E)-3-oxo-3-[(4-morpholinophenyl)amino]prop-1-en-1-yl}phenyl)-acrylamide]
Bak and Bax expression [3]: remained practically unchanged | Mcl-1 expression [3]: decreased | Bid expression [3]: nearly complete disappearance | effect on cell cycle progression [4]: significant G2/M arrest | cell viability in the presence of antioxidants [5]: only the thiol-containing scavengers (NAC, GSH and DTT) significantly increased cell viability | intracellular GSH content (CMFDA fluorescence) [6]: remarkable decrease; also recorded: substantially reduced CMFDA fluorescence | fold lower toxicity in resting PBMC respect to Jurkat and CEM [7]: 10–100 fold | γH2A.X expression [8]: induced this effect only after 48 h | annexin-V positive cells [9]: accumulation of annexin-V positive cells | cell viability with z-VAD.fmk [10]: significantly increased cell viability | Concentration up to which tubulin assembly was not inhibited [11]: > 20 µM | fold enhancement of antiproliferative activity relative to 4a ([2]; morpholin-4-yl, six of seven cell lines, exception CEM): 8–100 fold | effect on microtubule network [12]: not substantially modified

C=C(Br)C(=O)Nc1cccc(/C=C/C(=O)Nc2cc(OC)c(OC)c(OC)c2)c1 [4o, 2-Bromo-N-(3-{(1E)-3-oxo-3-[(3,4,5-trimethoxyphenyl)amino]prop-1-en-1-yl}phenyl)-acrylamide]
Concentration up to which tubulin assembly was not inhibited [11]: > 20 µM | IC50 [2]: 0.018 to 2.3 µM

C=C(Br)C(=O)Nc1ccc(/C=C/C(=O)Nc2cc(OC)c(OC)c(OC)c2)cc1 [4r]
mitochondrial depolarization, onset time [13]: ≥ 12 h | ROS production, H2DCFDA-positive cells ([14]; 1–6 h, concentration-dependent): early but modest increase | ROS production, HE fluorescence (superoxide anion) ([14]; data not shown): did not detect any increase | Bak and Bax expression [3]: remained practically unchanged | Mcl-1 expression [3]: decreased | Bcl-2 expression ([3]; 24 and 48 h): decreased | Bid expression [3]: nearly complete disappearance | concentration at which rise in G2/M cells occurs (as low as) [4]: 2 µM | effect on cell cycle progression [4]: significant G2/M arrest | cell viability in the presence of antioxidants [5]: only the thiol-containing scavengers (NAC, GSH and DTT) significantly increased cell viability | intracellular GSH content (CMFDA fluorescence) [6]: substantially reduced CMFDA fluorescence | fold lower toxicity in resting PBMC respect to Jurkat and CEM [7]: 10–100 fold | γH2A.X expression [8]: induced γH2A.X expression | annexin-V positive cells [9]: accumulation of annexin-V positive cells | cell viability with z-VAD.fmk [10]: significantly increased cell viability | Concentration up to which tubulin assembly was not inhibited [11]: > 20 µM | effect on microtubule network [12]: not substantially modified

COc1cc(NC(=O)/C=C/c2cccc(OCc3ccccc3)c2)cc(OC)c1OC [1b, reference compound]
IC50 [15]: 1.8 µM | IC50 [2]: 2.2 to 21.7 µM | fold more potent than 1a ([2]; across seven cell lines): 1.5- to 12 fold

C=C(Br)C(=O)Nc1cccc(/C=C/C(=O)Nc2ccc(Cl)cc2)c1 [4f, 2-Bromo-N-(3-{(1E)-3-oxo-3-[(4-chlorophenyl)amino]prop-1-en-1-yl}phenyl)-acrylamide]
fold increase of antiproliferative activity, fluorine to chlorine ([2]; vs 4c): 2–30 fold

C=C(Br)C(=O)Nc1cccc(/C=C/C(=O)Nc2ccc(C)cc2)c1 [4g, 2-Bromo-N-(3-{(1E)-3-oxo-3-[(p-tolyl)amino]prop-1-en-1-yl}phenyl)-acrylamide]
fold increase in potency vs 4f ([2]; chlorine replaced by methyl): 2–10 fold

C=C(Br)C(=O)Nc1cccc(/C=C/C(=O)Nc2cccc(F)c2)c1 [4d, 2-Bromo-N-(3-{(1E)-3-oxo-3-[(3-fluorophenyl)amino]prop-1-en-1-yl}phenyl)-acrylamide]
fold enhancement of antiproliferative activity vs 4c ([2]; fluorine moved para to meta, six of seven cell lines, exception CEM): 4–15 fold

C=C(Br)C(=O)Nc1cccc(/C=C/C(=O)Nc2ccc(OC)cc2)c1 [4i, 2-Bromo-N-(3-{(1E)-3-oxo-3-[(4-methoxyphenyl)amino]prop-1-en-1-yl}phenyl)-acrylamide]
Concentration up to which tubulin assembly was not inhibited [11]: > 20 µM | fold increase in antiproliferative activity relative to 4a ([2]; para-methoxy): 7–15 fold

C=C(Br)C(=O)Nc1cccc(/C=C/C(=O)Nc2ccc(F)c(F)c2)c1 [4e, 2-Bromo-N-(3-{(1E)-3-oxo-3-[(3,4-difluorophenyl)amino]prop-1-en-1-yl}phenyl)-acrylamide]
Concentration up to which tubulin assembly was not inhibited [11]: > 20 µM | fold increase of antiproliferative activity relative to 4c ([2]; additional meta-fluorine, all cancer cell lines): 4–1300 fold

COc1cccc(/C=C/C(=O)Nc2cc(OC)c(OC)c(OC)c2)c1 [1a]
IC50 [16]: 11.3 µM | IC50 [15]: 3 µM

COc1cc(NC(=O)/C=C/c2cccc(N)c2)cc(OC)c1OC [7o, (E)-3-(3-aminophenyl)-N-(3,4,5-trimethoxyphenyl)acryl-amide]
IC50 [2]: 2.81 to 63.1 µM | fold less active than 4o ([2]; across seven cell lines): 30–700 fold

C=C(Br)C(=O)Nc1cccc(/C=C/C(=O)Nc2ccc(OC)c(OC)c2)c1 [4m, 2-Bromo-N-(3-{(1E)-3-oxo-3-[(3,4-dimethoxyphenyl)amino]prop-1-en-1-yl}phenyl)-acrylamide]
fold increase in activity vs 4i, Jurkat [17]: 2 fold | fold increase in activity vs 4i, LoVo [18]: 3 fold | Concentration up to which tubulin assembly was not inhibited [11]: > 20 µM

C=C(Br)C(=O)Nc1cccc(/C=C/C(=O)Nc2cccc3ccccc23)c1 [4b, 2-Bromo-N-(3-{(1E)-3-oxo-3-[(naphthalen-1-yl)amino]prop-1-en-1-yl}phenyl)-acrylamide]
IC50 [2]: 0.68 to 6.5 µM

C=C(Br)C(=O)Nc1cccc(/C=C/C(=O)NCc2ccc(C)cc2)c1 [4h, 2-Bromo-N-(3-{(1E)-3-[(4-methylbenzyl)amino]-3-oxoprop-1-en-1-yl}phenyl)acrylamide]
fold reduced activity compared with 4g ([2]; cell lines other than HeLa, LoVo and MCF-7): 2 to 7 fold
